Laboratory results published in ChEMBL document CHEMBL4385665, “Synthesis of N-arylindazole-3-carboxamide and N-benzoylindazole derivatives and their evaluation against α-MSH-stimulated melanogenesis” (Bioorg Med Chem Lett, 2019).

How the values were obtained:
[1] = system: B16; assay: Inhibition of alpha-MSH-stimulated melanogenesis in mouse B16 cells assessed as reduction in melanin production incubated for 3 days; format: functional, cell-based; settings: B16, 72 h
In short: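 B16 melanoma cells stimulated with α-MSH (100nM) and incubated with test agent for three days. Melanin released into the culture medium was quantified by sample absorbance against a synthetic melanin standard, and IC50 values were derived from inhibition of melanin formation.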

[2] = system: B16; assay: Potency index, ratio of IC50 for arbutin to IC50 for test compound for inhibition of alpha-MSH-stimulated melanogenesis in mouse B16 cells assessed as reduction in melanin production incubated for 3 days; format: functional

SMILES	IC50 [1]	Ratio IC50 [2]
COc1ccccc1NC(=O)c1n[nH]c2ccccc12	16 µM	4
COc1cccc(NC(=O)c2n[nH]c3ccccc23)c1	36 µM	–
Cc1cccc(NC(=O)c2n[nH]c3ccccc23)c1	15 µM	–
O=C(c1ccccc1Cl)n1ncc2cc([N+](=O)[O-])ccc21	7 µM	9
O=C(c1ccccc1)n1ncc2cc([N+](=O)[O-])ccc21	51 µM	–
O=C(Nc1ccccc1O)c1n[nH]c2ccccc12	21 µM	–
O=C(c1ccccc1)n1ncc2cc([N+](=O)[O-])c(Br)cc21	32 µM	–
Cc1cccc(C(=O)n2ncc3cc([N+](=O)[O-])c(Br)cc32)c1	28 µM	–
O=C(Cc1cccs1)n1ncc2cc([N+](=O)[O-])ccc21	55 µM	–
O=C(c1ccccc1Cl)n1ncc2cc([N+](=O)[O-])c(Br)cc21	25 µM	4
O=C(Nc1ccc(OC(F)(F)F)cc1)c1n[nH]c2ccccc12	13 µM	5
O=C(c1ccc(Cl)cc1)n1ncc2cc([N+](=O)[O-])ccc21	60 µM	–
Cc1cccc(C(=O)n2ncc3cc([N+](=O)[O-])ccc32)c1	77 µM	–
O=C(Nc1ccccc1)c1n[nH]c2ccccc12	40 µM	–
OC[C@H]1O[C@@H](Oc2ccc(O)cc2)[C@H](O)[C@@H](O)[C@@H]1O [ARBUTIN]	64 µM	–

Continued, in another order:

IC50 [1]	SMILES	Ratio IC50 [2]
20 µM	COc1ccc(NC(=O)c2n[nH]c3ccccc23)cc1	–
69 µM	COC(=O)c1ccc(NC(=O)c2n[nH]c3ccccc23)cc1	–
38 µM	Cc1ccc(NC(=O)c2n[nH]c3ccccc23)cc1	–
93 µM	O=C(Nc1ccc(Cl)cc1)c1n[nH]c2ccccc12	–
18 µM	O=C(Nc1ccc(O)cc1)c1n[nH]c2ccccc12	–
35 µM	O=C(Nc1cccc(O)c1)c1n[nH]c2ccccc12	–
15 µM	O=C(Nc1ccc(C(F)(F)F)cc1)c1n[nH]c2ccccc12	4
